ChEMBL document CHEMBL1772954, “Antifungal, cytotoxic and SAR studies of a series of N-alkyl, N-aryl and N-alkylphenyl-1,4-pyrrolediones and related compounds” (Bioorg Med Chem, 2011)
In brackets after ≈: the same amount, converted by molar mass.

Columns and labels:
[1] = system: Nannizzia gypsea; experiment: Antifungal activity against Microsporum gypseum C 115 2000; type: functional
Outline: (§1)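 Dermatophytes tested by CLSI M38-A2 microdilution in MOPS-buffered RPMI-1640 at pH 7.0. Inoculum 1-5 × 10^3 CFU/mL; compounds 250 to 0.24 µg/ml in twofold steps, final DMSO <1%. Incubated at 28 °C in a moist, dark chamber and read according to control growth. MIC is the lowest concentration with complete inhibition. MFC is the lowest concentration with no growth after duplicate subculture on SDA.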

[2] = system: NCI-H460; experiment: Cytotoxicity against human H460 cells assessed as cell growth after 2 days by sulforhodamine B assay; type: functional; settings: NCI-H460, 48 h
Outline: (§2)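 NCI cell lines were run by the Monks method: cells were plated with compounds from DMSO stocks and incubated 2 days at 37 °C in 5% CO2, in duplicate. Cells were fixed with cold TCA, stained with 0.4% SRB, and the bound dye was solubilized in 10 mM tris-base and read at 515 nm. The zero-day control was subtracted, and GI50 was taken from the curves.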

[3] = system: Trichophyton rubrum; experiment: Antifungal activity against Trichophyton rubrum C 113 2000; type: functional; outline: as §1
[4] = system: Aspergillus niger; experiment: Antifungal activity against Aspergillus niger ATCC 9029; type: functional
Outline: (§3)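 Broth microdilution per CLSI M38-A2 in RPMI-1640 with MOPS at pH 7.0. Inoculum 1-5 × 10^3 CFU/mL, with twofold compound dilutions spanning 250-0.24 µg/ml (final DMSO <1%). Plates incubated at 35 °C, moist and dark, and read when the control fungus had grown. MIC is total growth inhibition. MFC comes from subculturing clear wells in duplicate onto SDA.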

[5] = system: Candida tropicalis; experiment: Antifungal activity against Candida tropicalis C 131 2000; type: functional
Outline: (§4)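 CLSI M27-A3 broth microdilution in RPMI-1640 buffered to pH 7.0 with MOPS. Inoculum 1-5 × 10^3 CFU/mL. Compound twofold dilutions from 250 to 0.24 µg/ml, final DMSO <1%. Incubated at 35 °C in a moist, dark chamber and read at 48 h. MIC is the lowest concentration giving total growth inhibition. For MFC, 5 µL from clear wells was plated in duplicate on SDA; MFC is the lowest concentration with no growth.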

[6] = system: Candida albicans; experiment: Antifungal activity against Candida albicans ATCC 10213; type: functional; outline: as §4
[7] = system: Aspergillus flavus; experiment: Antifungal activity against Aspergillus flavus ATCC 9170; type: functional; outline: as §3
[8] = system: Aspergillus fumigatus; experiment: Antifungal activity against Aspergillus fumigatus ATCC 26934; type: functional; outline: as §3
[9] = system: Saccharomyces cerevisiae; experiment: Antifungal activity against Saccharomyces cerevisiae ATCC 9763; type: functional; outline: as §4
[10] = Cytotoxicity against human erythrocytes assessed as hemolysis by spectrometric analysis; type: cell-based, Erythrocyte
Outline: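 Human heparinized red blood cells were washed in PBS at pH 7.0 and suspended at 4% in sterile 5% glucose. Compounds from DMSO stocks were diluted in 5% glucose to final concentrations of 250 to 0.24 µg/ml and incubated with the cells at 37 °C. Released hemoglobin was read at 540 nm. HC50 is the concentration giving 50% lysis relative to the drug-free value.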

[11] = system: Trichophyton mentagrophytes; experiment: Antifungal activity against Trichophyton mentagrophytes ATCC 9972; type: functional; outline: as §1
[12] = system: MCF7; experiment: Cytotoxicity against human MCF7 cells assessed as cell growth after 2 days by sulforhodamine B assay; type: functional; settings: MCF7, 48 h; outline: as §2
[13] = system: SF-268; experiment: Cytotoxicity against human SF268 cells assessed as cell growth after 2 days by sulforhodamine B assay; type: functional; settings: SF-268, 48 h; outline: as §2
[14] = system: Cryptococcus neoformans; experiment: Antifungal activity against Cryptococcus neoformans ATCC 32264; type: functional; outline: as §4

Row | SMILES | MFC [1] [mg/L] | MIC [1] [mg/L] | GI50 [2] [mg/L] | MFC [3] [mg/L] | MIC [3] [mg/L] | MFC [4] [mg/L] | MIC [4] [mg/L] | MFC [5] [mg/L] | MIC [5] [mg/L] | MFC [6] [mg/L] | MIC [6] [mg/L] | MFC [7] [mg/L] | MIC [7] [mg/L] | MFC [8] [mg/L] | MIC [8] [mg/L] | MFC [9] [mg/L] | MIC [9] [mg/L] | HC50 [10] [µg/mL] | MFC [11] [mg/L] | MIC [11] [mg/L] | other results
1 | O=C1C(Cl)=C(Cl)C(=O)N1CCCCc1ccccc1 | 31.2 (≈ 105 µM) | 15.6 (≈ 52.4 µM) | > 10 | 7.81 (≈ 26.2 µM) | 3.9 (≈ 13.1 µM) | 15.6 (≈ 52.4 µM) | 15.6 (≈ 52.4 µM) | 15.6 (≈ 52.4 µM) | 7.81 (≈ 26.2 µM) | 15.6 (≈ 52.4 µM) | 7.81 (≈ 26.2 µM) | 31.2 (≈ 105 µM) | 15.6 (≈ 52.4 µM) | 62.5 (≈ 210 µM) | 31.2 (≈ 105 µM) | 7.81 (≈ 26.2 µM) | 3.9 (≈ 13.1 µM) | > 250 | 7.81 (≈ 26.2 µM) | 3.9 (≈ 13.1 µM) | GI50 [12]: > 10 mg/L; GI50 [13]: > 10 mg/L; MFC [14]: 3.9 mg/L (≈ 13.1 µM); MIC [14]: 3.9 mg/L (≈ 13.1 µM)
2 | COc1ccc(N2C(=O)C=CC2=O)c(OC)c1 | 7.81 (≈ 33.5 µM) | 3.9 (≈ 16.7 µM) | > 10 | 7.81 (≈ 33.5 µM) | 3.9 (≈ 16.7 µM) | 62.5 (≈ 268 µM) | 15.6 (≈ 67 µM) | 15.6 (≈ 67 µM) | 15.6 (≈ 67 µM) | 15.6 (≈ 67 µM) | 15.6 (≈ 67 µM) | 125 (≈ 536 µM) | 62.5 (≈ 268 µM) | 62.5 (≈ 268 µM) | 31.2 (≈ 134 µM) | 7.81 (≈ 33.5 µM) | 7.81 (≈ 33.5 µM) | > 250 | 3.9 (≈ 16.7 µM) | 3.9 (≈ 16.7 µM) | GI50 [12]: > 10 mg/L; GI50 [13]: > 10 mg/L; MFC [14]: 7.81 mg/L (≈ 33.5 µM); MIC [14]: 7.81 mg/L (≈ 33.5 µM)
3 | CCN1C(=O)C=CC1=O [N-ETHYLMALEIMIDE] | 7.81 (≈ 62.4 µM) | 7.81 (≈ 62.4 µM) | 6.7 (≈ 53.5 µM) | 3.9 (≈ 31.2 µM) | 3.9 (≈ 31.2 µM) | 15.6 (≈ 125 µM) | 7.81 (≈ 62.4 µM) | 125 (≈ 999 µM) | 62.5 (≈ 499 µM) | 250 (≈ 2000 µM) | 62.5 (≈ 499 µM) | 15.6 (≈ 125 µM) | 15.6 (≈ 125 µM) | 31.2 (≈ 250 µM) | 15.6 (≈ 125 µM) | 15.6 (≈ 125 µM) | 7.81 (≈ 62.4 µM) | > 250 | 15.6 (≈ 125 µM) | 7.81 (≈ 62.4 µM) | GI50 [12]: 9.9 mg/L (≈ 79.1 µM); GI50 [13]: 6.5 mg/L (≈ 51.9 µM); MFC [14]: 31.2 mg/L (≈ 250 µM); MIC [14]: 15.6 mg/L (≈ 125 µM)
4 | CCCCN1C(=O)C=CC1=O | 3.9 (≈ 25.5 µM) | 3.9 (≈ 25.5 µM) | > 10 | 1.95 (≈ 12.7 µM) | 1.95 (≈ 12.7 µM) | 3.9 (≈ 25.5 µM) | 3.9 (≈ 25.5 µM) | 3.9 (≈ 25.5 µM) | 3.9 (≈ 25.5 µM) | 15.6 (≈ 102 µM) | 3.9 (≈ 25.5 µM) | 7.81 (≈ 51 µM) | 1.95 (≈ 12.7 µM) | 1.95 (≈ 12.7 µM) | 1.95 (≈ 12.7 µM) | 1.95 (≈ 12.7 µM) | 1.95 (≈ 12.7 µM) | > 250 | 3.9 (≈ 25.5 µM) | 1.95 (≈ 12.7 µM) | GI50 [12]: > 10 mg/L; GI50 [13]: > 10 mg/L; MFC [14]: 7.81 mg/L (≈ 51 µM); MIC [14]: 3.9 mg/L (≈ 25.5 µM)
5 | COc1ccc(N2C(=O)C=CC2=O)cc1OC | 7.81 (≈ 33.5 µM) | 3.9 (≈ 16.7 µM) | > 10 | 7.81 (≈ 33.5 µM) | 3.9 (≈ 16.7 µM) | 125 (≈ 536 µM) | 62.5 (≈ 268 µM) | 15.6 (≈ 67 µM) | 15.6 (≈ 67 µM) | 62.5 (≈ 268 µM) | 31.2 (≈ 134 µM) | 125 (≈ 536 µM) | 62.5 (≈ 268 µM) | 125 (≈ 536 µM) | 62.5 (≈ 268 µM) | 15.6 (≈ 67 µM) | 7.81 (≈ 33.5 µM) | > 250 | 7.81 (≈ 33.5 µM) | 3.9 (≈ 16.7 µM) | GI50 [12]: > 10 mg/L; GI50 [13]: > 10 mg/L; MFC [14]: 15.6 mg/L (≈ 67 µM); MIC [14]: 7.81 mg/L (≈ 33.5 µM)
6 | CC1=CC(=O)N(CCCCc2ccccc2)C1=O | 15.6 (≈ 64.2 µM) | 3.9 (≈ 16 µM) | > 10 | 15.6 (≈ 64.2 µM) | 3.9 (≈ 16 µM) | 125 (≈ 514 µM) | 62.5 (≈ 257 µM) | 125 (≈ 514 µM) | 62.5 (≈ 257 µM) | 125 (≈ 514 µM) | 62.5 (≈ 257 µM) | 125 (≈ 514 µM) | 62.5 (≈ 257 µM) | 62.5 (≈ 257 µM) | 31.2 (≈ 128 µM) | 62.5 (≈ 257 µM) | 31.2 (≈ 128 µM) | > 250 | 31.2 (≈ 128 µM) | 31.2 (≈ 128 µM) | GI50 [12]: > 10 mg/L; GI50 [13]: > 10 mg/L; MFC [14]: 62.5 mg/L (≈ 257 µM); MIC [14]: 31.2 mg/L (≈ 128 µM)
